Data: ChEMBL document CHEMBL1165942, “Synthesis and anti-inflammatory activity of new arylidene-thiazolidine-2,4-diones as PPARgamma ligands” (Bioorg Med Chem, 2010)

Legend:
[1] = biological target: T1, Peroxisome proliferator-activated receptor gamma (Homo sapiens, UniProt P37231); test: Displacement of [3H]rosiglitazone from human PPARgamma ligand binding domain expressed in Escherichia coli BL21 after 12 hrs by liquid scintillation counting
T1 sequence (P37231 whole entry): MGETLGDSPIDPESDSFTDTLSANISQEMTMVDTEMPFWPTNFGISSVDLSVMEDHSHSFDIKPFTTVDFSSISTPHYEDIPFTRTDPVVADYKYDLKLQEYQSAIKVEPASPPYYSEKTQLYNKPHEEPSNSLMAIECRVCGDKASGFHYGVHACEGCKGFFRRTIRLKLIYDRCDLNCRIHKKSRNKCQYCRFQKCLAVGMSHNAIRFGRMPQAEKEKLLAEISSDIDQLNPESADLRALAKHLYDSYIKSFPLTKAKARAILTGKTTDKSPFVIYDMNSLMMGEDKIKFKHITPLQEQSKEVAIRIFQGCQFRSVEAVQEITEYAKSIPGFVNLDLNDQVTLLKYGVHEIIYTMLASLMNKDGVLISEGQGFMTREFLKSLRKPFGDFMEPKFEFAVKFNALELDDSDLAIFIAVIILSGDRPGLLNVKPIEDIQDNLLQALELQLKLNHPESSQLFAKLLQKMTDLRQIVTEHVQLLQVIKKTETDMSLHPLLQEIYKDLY
In short: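 His-tagged hPPARγ LBD purified on Co2+ affinity resin, preincubated 12 h at 4 °C with 40 nM [3H]rosiglitazone (50 Ci/mmol) in 10 mM Tris pH 8.0, 50 mM KCl, 10 mM DTT. Unlabeled ligand or DMSO vehicle added, then a further 12 h at 4 °C. Bound and free label separated on Sephadex G-25 and counted by scintillation. Results as % bound vs vehicle; Ki from concentration-dependent displacement.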

Mus musculus = test: Antiinflammatory activity against carrageenan-induced air pouch inflammation in po dosed mouse assessed as inhibition of leukocyte infiltration administered 1 hr before carrageenan challenge measured after 6 hrs by hemocytometry relative to untreated control

Structure (SMILES) | Ki [1] | inhibition (INH) (Mus musculus)
O=C1S/C(=C\c2ccc(Cl)cc2Cl)C(=O)N1Cc1c(F)cccc1Cl | 4 µM | 41.6%
O=C1S/C(=C\c2ccc3c(c2)Cc2ccccc2-3)C(=O)N1Cc1cccc(Cl)c1 | – | 65.2%
COc1ccc(/C=C2\SC(=O)N(Cc3cccc(Cl)c3)C2=O)cc1 | – | 42%
COc1ccc(Br)cc1/C=C1\SC(=O)N(Cc2cccc(Cl)c2)C1=O | – | 47.4%
CS(=O)(=O)c1ccc(/C=C2\SC(=O)N(Cc3cccc(Cl)c3)C2=O)cc1 | 43 µM | 63.9%
CS(=O)(=O)c1ccc(/C=C2\SC(=O)N(Cc3ccccc3Br)C2=O)cc1 | 7.3 µM | 73.3%
COc1ccc(/C=C2\SC(=O)N(Cc3cccc(Cl)c3)C2=O)cc1Br | – | 51.5%
O=C1S/C(=C\c2ccc(-c3ccccc3)cc2)C(=O)N1Cc1cccc(Cl)c1 | 43.6 µM | 67%
CN(CCOc1ccc(CC2SC(=O)NC2=O)cc1)c1ccccn1 (stereo not drawn) [ROSIGLITAZONE] | – | 72%
